Data: ChEMBL document CHEMBL4145468, “Synthesis and biological evaluation of new steroidal pyridines as potential anti-prostate cancer agents” (Eur J Med Chem, 2018)

Columns and labels:
GES1 = assay: Antiproliferative activity against human GES-1 cells after 72 hrs by MTT assay; type: cell-based; settings: GES1, 72 h
How it was run: (§1)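 Exponentially growing cells, 4×10^3/well, attached 24 h, then medium replaced with fresh medium holding graded compound concentrations for 72 h. MTT (5 mg/mL stock) added for 4 h, formazan dissolved in DMSO, absorbance at 570 nm; IC50 calculated from dose-response data.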

ECa-109 cell line = assay: Antiproliferative activity against human EC109 cells after 72 hrs by MTT assay; type: functional, cell-based; settings: ECa-109, 72 h; how it was run: as §1
PC-3 = assay: Antiproliferative activity against human PC3 cells after 72 hrs by MTT assay; type: functional, cell-based; settings: PC-3, 72 h; how it was run: as §1
MGC-803 = assay: Antiproliferative activity against human MGC803 cells after 72 hrs by MTT assay; type: functional, cell-based; settings: MGC-803, 72 h; how it was run: as §1
LNCaP = assay: Antiproliferative activity against human LNCAP cells after 72 hrs by MTT assay; type: functional, cell-based; how it was run: as §1

| Structure (SMILES) | IC50 (GES1) | IC50 (ECa-109 cell line) | IC50 (PC-3) | IC50 (MGC-803) | IC50 (LNCaP) |
| --- | --- | --- | --- | --- | --- |
| CCOc1nc([C@H]2CC[C@H]3[C@@H]4CC=C5C[C@@H](O)CC[C@]5(C)[C@H]4CC[C@]23C)cc(-c2ccc(C)cc2)c1C#N | > 32 µM | > 32 µM | > 32 µM | > 32 µM |  |
| CCOc1nc([C@H]2CC[C@H]3[C@@H]4CC=C5C[C@@H](O)CC[C@]5(C)[C@H]4CC[C@]23C)cc(-c2cccc([N+](=O)[O-])c2)c1C#N | > 32 µM | 27.6 µM | 7.77 µM | 13.1 µM |  |
| CCOc1cc(-c2ccc(C#N)cc2)cc([C@H]2CC[C@H]3[C@@H]4CC=C5C[C@@H](O)CC[C@]5(C)[C@H]4CC[C@]23C)n1 | > 32 µM | > 32 µM | 24.6 µM | 23.7 µM |  |
| CCOc1cc(-c2ccc(C)cc2)cc([C@H]2CC[C@H]3[C@@H]4CC=C5C[C@@H](O)CC[C@]5(C)[C@H]4CC[C@]23C)n1 | > 32 µM | > 32 µM | > 32 µM | > 32 µM |  |
| CCOc1nc([C@H]2CC[C@H]3[C@@H]4CC=C5C[C@@H](O)CC[C@]5(C)[C@H]4CC[C@]23C)cc(-c2ccccc2)c1C#N | 7.8 µM | 13.3 µM | 4.39 µM | 15.8 µM |  |
| CCOc1cc(-c2ccccc2)cc([C@H]2CC[C@H]3[C@@H]4CC=C5C[C@@H](O)CC[C@]5(C)[C@H]4CC[C@]23C)n1 | > 32 µM | > 32 µM | 31.1 µM | > 32 µM |  |
| CCOc1cc(-c2ccc(Cl)cc2)cc([C@H]2CC[C@H]3[C@@H]4CC=C5C[C@@H](O)CC[C@]5(C)[C@H]4CC[C@]23C)n1 | > 32 µM | > 32 µM | > 32 µM | 19.2 µM |  |
| CCOc1nc([C@H]2CC[C@H]3[C@@H]4CC=C5C[C@@H](O)CC[C@]5(C)[C@H]4CC[C@]23C)cc(-c2ccc(F)cc2)c1C#N | > 32 µM | > 32 µM | > 32 µM | > 32 µM |  |
| CCOc1nc([C@H]2CC[C@H]3[C@@H]4CC=C5C[C@@H](O)CC[C@]5(C)[C@H]4CC[C@]23C)cc(-c2cccc(Br)c2)c1C#N | 21.9 µM | > 32 µM | 9.42 µM | 28.5 µM |  |
| CCOc1cc(-c2cccc(Br)c2)cc([C@H]2CC[C@H]3[C@@H]4CC=C5C[C@@H](O)CC[C@]5(C)[C@H]4CC[C@]23C)n1 | > 32 µM | > 32 µM | 21.7 µM | > 32 µM |  |
| C[C@]12CC[C@H](O)CC1=CC[C@@H]1[C@@H]2CC[C@]2(C)C(c3cccnc3)=CC[C@@H]12 [ABIRATERONE] | 13.1 µM | > 32 µM | 5.94 µM | 7.72 µM | 3.29 µM |
| CCOc1cc(-c2cccnc2)cc([C@H]2CC[C@H]3[C@@H]4CC=C5C[C@@H](OC(C)=O)CC[C@]5(C)[C@H]4CC[C@]23C)n1 | > 32 µM | > 32 µM | 6.97 µM | > 32 µM | 27.9 µM |
| CCOc1cc(-c2ccc(F)cc2)cc([C@H]2CC[C@H]3[C@@H]4CC=C5C[C@@H](O)CC[C@]5(C)[C@H]4CC[C@]23C)n1 | > 32 µM | > 32 µM | > 32 µM | > 32 µM |  |
| CCOc1cc(-c2ccc(Br)cc2)cc([C@H]2CC[C@H]3[C@@H]4CC=C5C[C@@H](O)CC[C@]5(C)[C@H]4CC[C@]23C)n1 | > 32 µM | > 32 µM | > 32 µM | > 32 µM |  |
| CCOc1nc([C@H]2CC[C@H]3[C@@H]4CC=C5C[C@@H](O)CC[C@]5(C)[C@H]4CC[C@]23C)cc(-c2cc(F)cc(F)c2)c1C#N | > 32 µM | 20 µM | 6.99 µM | 12.3 µM |  |
| CCOc1nc([C@H]2CC[C@H]3[C@@H]4CC=C5C[C@@H](O)CC[C@]5(C)[C@H]4CC[C@]23C)cc(-c2cccs2)c1C#N | > 32 µM | 9.84 µM | 6.98 µM | 23.6 µM |  |
| CCOc1cc(-c2ccc(S(C)(=O)=O)cc2)cc([C@H]2CC[C@H]3[C@@H]4CC=C5C[C@@H](O)CC[C@]5(C)[C@H]4CC[C@]23C)n1 | > 32 µM | 31.3 µM | > 32 µM | > 32 µM |  |
| CCOc1nc([C@H]2CC[C@H]3[C@@H]4CC=C5C[C@@H](O)CC[C@]5(C)[C@H]4CC[C@]23C)cc(-c2ccsc2)c1C#N | 30.1 µM | 10.6 µM | 12.2 µM | 22.3 µM |  |
| CCOc1nc([C@H]2CC[C@H]3[C@@H]4CC=C5C[C@@H](O)CC[C@]5(C)[C@H]4CC[C@]23C)cc(-c2ccc(S(C)(=O)=O)cc2)c1C#N | > 32 µM | > 32 µM | > 32 µM | > 32 µM |  |
| CCOc1nc([C@H]2CC[C@H]3[C@@H]4CC=C5C[C@@H](O)CC[C@]5(C)[C@H]4CC[C@]23C)cc(-c2ccc(Cl)cc2)c1C#N | > 32 µM | > 32 µM | 10.4 µM | > 32 µM |  |
| CCOc1cc(-c2ncccc2Br)cc([C@H]2CC[C@H]3[C@@H]4CC=C5C[C@@H](O)CC[C@]5(C)[C@H]4CC[C@]23C)n1 | > 32 µM | > 32 µM | 13.4 µM | 25.8 µM |  |
| CCOc1cc(-c2ccncc2)cc([C@H]2CC[C@H]3[C@@H]4CC=C5C[C@@H](O)CC[C@]5(C)[C@H]4CC[C@]23C)n1 | 15.7 µM | 16.6 µM | 6.37 µM | 4.48 µM |  |
| CCOc1nc([C@H]2CC[C@H]3[C@@H]4CC=C5C[C@@H](O)CC[C@]5(C)[C@H]4CC[C@]23C)cc(-c2cccnc2)c1C#N | > 32 µM | 2.84 µM | 5.84 µM | 14.7 µM | 5.18 µM |
| CCOc1nc([C@H]2CC[C@H]3[C@@H]4CC=C5C[C@@H](O)CC[C@]5(C)[C@H]4CC[C@]23C)cc(-c2ccc(Br)cc2)c1C#N | > 32 µM | > 32 µM | 13.7 µM | > 32 µM |  |
| CCOc1cc(-c2ccco2)cc([C@H]2CC[C@H]3[C@@H]4CC=C5C[C@@H](O)CC[C@]5(C)[C@H]4CC[C@]23C)n1 | > 32 µM | 26.2 µM | 10.8 µM | 26.1 µM |  |
| CCOc1cc(-c2cccs2)cc([C@H]2CC[C@H]3[C@@H]4CC=C5C[C@@H](O)CC[C@]5(C)[C@H]4CC[C@]23C)n1 | > 32 µM | 17.6 µM | 15.3 µM | > 32 µM |  |
| CCOc1cc(-c2cc(F)cc(F)c2)cc([C@H]2CC[C@H]3[C@@H]4CC=C5C[C@@H](O)CC[C@]5(C)[C@H]4CC[C@]23C)n1 | > 32 µM | > 32 µM | 16.5 µM | > 32 µM |  |
